According to ChEMBL document CHEMBL1123708, “Resolved cis- and trans-2-amino-5-methoxy-1-methyltetralins: central dopamine receptor agonists and antagonists” (1987):
Active and inactive are the calls of the source. The rule behind the calls is not given here.

How the values were obtained:
[1] = biological target: T1, Dopamine receptor (Rattus norvegicus) (UniProt P25115+P19020+P30729+P18901+P61169); assay: In vivo displacement of DiPr-5,6-ADTN from Dopamine receptors in rat striatum; assay type: organism-based
Rattus norvegicus [2] = assay: Induced locomotor stimulation in non pre-treated rats by 13 umol/kg s.c. administration.; assay type: functional
Rattus norvegicus [3] = assay: Induced locomotor stimulation in non pre-treated rats by 52 umol/kg s.c. administration.; assay type: functional
Rattus norvegicus [4] = assay: In vivo DOPA accumulation in non pre-treated rat striatal system following s.c. administration.; assay type: functional; conditions: sc
Outline: (§1)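 Rats without pretreatment received test drug sc 65 min and NSD 1015 (100 mg/kg ip) 30 min before death, with saline controls. DOPA was measured in limbic or striatal tissue. Dose for half-maximal change was estimated from 4-5-dose curves (n = 3-5), maximal level as % of control.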

Rattus norvegicus [5] = assay: In vivo DOPA accumulation in non pre-treated rat limbic system following s.c. administration.; assay type: functional; conditions: sc; outline: as §1
Rattus norvegicus [6] = assay: Change in rectal temperature induced by DiPr-5,6-ADTN at a dose of 13 umol/kg of compound by subcutaneous administration; assay type: functional
Outline: (§2)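 Rats received DiPr-5,6-ADTN (0.25 μmol/kg sc) 100 min and test compound sc 40 min before death. Rectal temperature change (°C) was recorded between 60 and 100 min after DiPr-5,6-ADTN. Values are mean ± SEM, n = 4, with Student's t test vs DiPr-5,6-ADTN alone.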

Rattus norvegicus [7] = assay: Locomotory activity was determined in non pretreated rats at a dose of 3.2 umol/kg by subcutaneous administration; assay type: functional
Outline: (§3)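 Untreated rats received test drug sc 5 min before a 30-min session in photocell motility meters, with accumulated counts recorded. Activity is expressed as percent of saline controls, mean ± SEM, n = 3-5. Gross behaviour was observed through a semitransparent mirror. Differences from saline controls were assessed by Student's t test.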

Rattus norvegicus [8] = assay: Locomotory activity was determined in non pretreated rats at a dose of 52 umol/kg by subcutaneous administration; assay type: functional; outline: as §3
Rattus norvegicus [9] = assay: In vivo DOPA accumulation in non pretreated rat limbic system by subcutaneous administration; I denotes inactive; assay type: functional, organism-based; outline: as §1
Rattus norvegicus [10] = assay: In vivo DOPA accumulation in non pretreated rat striatum system by subcutaneous administration; denotes inactive; assay type: functional, organism-based; outline: as §1
Rattus norvegicus [11] = assay: Locomotory activity was determined in reserpine pretreated rats at a dose of 204 umol/kg by subcutaneous administration. Value is the accumulation counts/30 min; assay type: functional
Outline: (§4)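 Rats were given reserpine 5 mg/kg sc 18 h beforehand, then test drug sc immediately before the activity session. Motor activity was recorded by photocells in motility meters as accumulated counts over 30 min, mean ± SEM, n = 3-4. Gross behaviour was watched for signs of stimulation. Reserpine-only controls were included.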

[12] = biological target: T1, Dopamine receptor (Rattus norvegicus); assay: Ability to displace the Dopamine receptor agonist DiPr-5,6-ADTN from rat striatal binding sites in vivo at a dose of 52 uM/kg by subcutaneous administration; assay type: organism-based
Rattus norvegicus [13] = assay: In vivo DOPA accumulation in reserpine pretreated rat striatum system by subcutaneous administration; assay type: functional
Outline: (§5)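 Rats received reserpine (5 mg/kg sc) 18 h, test drug sc 60 min and NSD 1015 (100 mg/kg ip) 30 min before death, with saline controls. Limbic or striatal DOPA was measured. Dose for half-maximal decrease was estimated from 4-7-dose curves (n = 3-5), minimal level as % of control.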

Rattus norvegicus [14] = assay: Change in rectal temperature induced by DiPr-5,6-ADTN at a dose of 52 umol/kg of compound by subcutaneous administration; assay type: functional; outline: as §2
[15] = biological target: T1, Dopamine receptor (Rattus norvegicus); assay: Ability to displace the Dopamine receptor agonist DiPr-5,6-ADTN from rat striatal binding sites in vivo at a dose of 13 uM/kg by subcutaneous administration; assay type: organism-based
Rattus norvegicus [16] = assay: Induced locomotor stimulation was determined in non pretreated rats at a dose of 52 uM/kg by subcutaneous administration; assay type: functional; outline: as §3
Rattus norvegicus [17] = assay: In vivo DOPA accumulation in reserpine pretreated rat limbic system by subcutaneous administration; assay type: functional; conditions: sc; outline: as §5
Rattus norvegicus [18] = assay: In vivo DOPA accumulation in non pretreated rat striatum system by subcutaneous administration; I denotes inactive; assay type: functional, organism-based; outline: as §1
Rattus norvegicus [19] = assay: In vivo DOPA accumulation in reserpine pretreated rat limbic system by subcutaneous administration; I denotes inactive; assay type: functional, organism-based; outline: as §5
Rattus norvegicus [20] = assay: In vivo DOPA accumulation in reserpine pretreated rat striatum system by subcutaneous administration; I denotes inactive; assay type: functional, organism-based; outline: as §5
Rattus norvegicus [21] = assay: In vivo DOPA accumulation in non pretreated rat limbic system by subcutaneous administration; indicates 40-80% increase in limbic system after 52 umol/kg (sc); assay type: functional, organism-based; outline: as §1
Rattus norvegicus [22] = assay: In vivo DOPA accumulation in non pretreated rat striatum system by subcutaneous administration; indicates 40-80% increase in limbic system after 52 umol/kg (sc); assay type: functional, organism-based; outline: as §1
Rattus norvegicus [23] = assay: Locomotory activity was determined in reserpine pretreated rats at a dose of 52 umol/kg by subcutaneous administration. Value is the accumulation counts/30 min; assay type: functional; outline: as §4
Rattus norvegicus [24] = assay: In vivo % increase in DOPA accumulation in non pretreated rat limbic system after 52 umol/kg (sc); I denotes inactive; assay type: functional, organism-based
Rattus norvegicus [25] = assay: In vivo % increase in DOPA accumulation in non pretreated rat striatum system after 52 umol/kg (sc); I denotes inactive; assay type: functional, organism-based
[26] = biological target: T1, Dopamine receptor (Rattus norvegicus); assay: Ability to displace the Dopamine receptor agonist DiPr-5,6-ADTN from rat striatal binding sites in vivo at a dose of 10 uM/kg by subcutaneous administration; assay type: organism-based
Rattus norvegicus [27] = assay: Change in rectal temperature induced by DiPr-5,6-ADTN at a dose of 10 umol/kg of compound by subcutaneous administration; assay type: functional; outline: as §2
Rattus norvegicus [28] = assay: Change in rectal temperature induced by DiPr-5,6-ADTN at a dose of 40 umol/kg of compound by subcutaneous administration; assay type: functional; outline: as §2
[29] = biological target: T1, Dopamine receptor (Rattus norvegicus); assay: Ability to displace the Dopamine receptor agonist DiPr-5,6-ADTN from rat striatal binding sites in vivo at a dose of 40 uM/kg by subcutaneous administration; assay type: organism-based
Rattus norvegicus [30] = assay: Locomotory activity was determined in non pretreated rats at a dose of 52 umol/kg by subcutaneous administration; I denotes inactive; assay type: functional; outline: as §3
Rattus norvegicus [31] = assay: ((+)-UH-232) induced locomotor stimulation was determined in non pretreated rats at a dose of 52 umol/kg by subcutaneous administration; assay type: functional
[32] = biological target: T1, Dopamine receptor (Rattus norvegicus); assay: Ability to displace the Dopamine receptor agonist DiPr-5,6-ADTN from rat striatal binding sites in vivo at a dose of 52 umol/kg by subcutaneous administration; assay type: organism-based

SMILES	Binding [1]	Activity (Rattus norvegicus [2])	Activity (Rattus norvegicus [3])	ED50 (Rattus norvegicus [4])	ED50 (Rattus norvegicus [5])	Body temp change (Rattus norvegicus [6])	Activity (Rattus norvegicus [7])	Temperature (Rattus norvegicus [6])	further results
CCN[C@@H]1CCc2c(O)cccc2[C@@H]1C	64%	95%	62%	6 µmol/kg	15 µmol/kg	-0.5 °C	83%	–	–
CCN[C@@H]1CCc2c(OC)cccc2[C@@H]1C	36%	69%	–	4.8 µmol/kg	5.3 µmol/kg	–	108%	1.33 °C	Activity (Rattus norvegicus [8]): 60%
C[C@H]1c2cccc(O)c2CC[C@H]1N	98%	86%	–	–	–	–	94%	-0.7 °C	Activity (Rattus norvegicus [8]): 97%; ED50 (Rattus norvegicus [9]): inactive; ED50 (Rattus norvegicus [10]): inactive
C[C@@H]1c2cccc(O)c2CC[C@@H]1N(C)C	–	34%	15%	8.5 µmol/kg	8.5 µmol/kg	0.88 °C	–	–	Activity (Rattus norvegicus [11]): 7 counts/30 min; Binding [12]: 22%; ED50 (Rattus norvegicus [13]; sc): 25 µmol/kg; Body temp change (Rattus norvegicus [14]): 1.82 °C; Binding [15]: 63%; Activity (Rattus norvegicus [16]): 4%; ED50 (Rattus norvegicus [17]): 28 µmol/kg
CCCCN[C@@H]1CCc2c(OC)cccc2[C@@H]1C	76%	82%	–	20 µmol/kg	18 µmol/kg	–	113%	-0.25 °C	Activity (Rattus norvegicus [8]): 135%
CCCCN(CCCC)[C@@H]1CCc2c(OC)cccc2[C@@H]1C	–	96%	96%	–	–	-0.27 °C	–	–	ED50 (Rattus norvegicus [9]): inactive; ED50 (Rattus norvegicus [18]): inactive; Binding [15]: 115%
CCCN(CCC)[C@@H]1CCc2c(O)cccc2[C@H]1C	–	–	97%	–	–	–	–	–	ED50 (Rattus norvegicus [9]): inactive; ED50 (Rattus norvegicus [18]): inactive; ED50 (Rattus norvegicus [19]): inactive; ED50 (Rattus norvegicus [20]): inactive
CCCCN(CCCC)[C@@H]1CCc2c(O)cccc2[C@@H]1C	–	89%	82%	–	–	-0.43 °C	–	–	ED50 (Rattus norvegicus [21]): Weak activity; ED50 (Rattus norvegicus [22]): Weak activity; Binding [15]: 96%
CCN(CC)[C@H]1CCc2c(O)cccc2[C@H]1C	–	100%	40%	–	–	0.22 °C	–	–	Activity (Rattus norvegicus [23]): 5 counts/30 min; ED50 (Rattus norvegicus [13]; sc): 1.6 µmol/kg; ED50 (Rattus norvegicus [24]): inactive; Binding [15]: 70%; ED50 (Rattus norvegicus [17]): 1.4 µmol/kg; ED50 (Rattus norvegicus [25]): inactive
COc1cccc2c1CC[C@@H](N)[C@H]2C	83%	88%	–	4.2 µmol/kg	4.4 µmol/kg	–	136%	-1.33 °C	Activity (Rattus norvegicus [8]): 62%
CN[C@@H]1CCc2c(O)cccc2[C@@H]1C	54%	73%	–	7.5 µmol/kg	5.5 µmol/kg	–	143%	0.15 °C	Activity (Rattus norvegicus [8]): 47%
CCCN(CCC)[C@@H]1CCc2c(O)cccc2[C@@H]1C	–	–	102%	9.4 µmol/kg	110 µmol/kg	–	110%	–	Activity (Rattus norvegicus [23]): 6 counts/30 min; Binding [26]: 61%; Body temp change (Rattus norvegicus [27]): 1.7 °C; ED50 (Rattus norvegicus [19]): inactive; Body temp change (Rattus norvegicus [28]): 1.7 °C; ED50 (Rattus norvegicus [20]): inactive; Binding [29]: 21%
CCCN(CCC)[C@H]1CCc2c(OC)cccc2[C@@H]1C	–	–	82%	–	–	–	–	–	ED50 (Rattus norvegicus [9]): inactive; ED50 (Rattus norvegicus [18]): inactive; ED50 (Rattus norvegicus [19]): inactive; ED50 (Rattus norvegicus [20]): inactive
CCN(CC)[C@@H]1CCc2c(O)cccc2[C@@H]1C	49%	63%	19%	6.5 µmol/kg	13 µmol/kg	0.2 °C	113%	–	–
CCCN(CCC)[C@@H]1CCc2c(OC)cccc2[C@H]1C	–	–	–	–	–	–	–	–	ED50 (Rattus norvegicus [9]): inactive; ED50 (Rattus norvegicus [18]): inactive; Activity (Rattus norvegicus [30]): 88%; ED50 (Rattus norvegicus [13]): inactive; ED50 (Rattus norvegicus [19]): inactive
CN[C@@H]1CCc2c(OC)cccc2[C@@H]1C	51%	35%	29%	1.8 µmol/kg	4.7 µmol/kg	–	86%	-0.25 °C	Activity (Rattus norvegicus [31]): 9%; Binding [32]: 20%; Temperature (Rattus norvegicus [14]): 0.93 °C
C[C@H]1c2cccc(O)c2CC[C@H]1N(C)C	39%	11%	1%	3.4 µmol/kg	5.5 µmol/kg	1.48 °C	76%	–	–
CCCN[C@@H]1CCc2c(O)cccc2[C@@H]1C	66%	107%	125%	16 µmol/kg	9 µmol/kg	0.1 °C	114%	–	–
CCCCN(CCCC)[C@H]1CCc2c(O)cccc2[C@H]1C	–	87%	–	–	–	-0.7 °C	–	–	Activity (Rattus norvegicus [23]): 6 counts/30 min; Binding [15]: 124%; ED50 (Rattus norvegicus [19]): inactive; ED50 (Rattus norvegicus [20]): inactive
